For one assay, the system named is HT-29 cells. The assay can be described thus: MTT assay, cytotoxicity on HT-29 cells. The class given is cell-based, human. The method, boiled down: (§1)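 Cells were grown in RPMI 1640 with 10% FBS and penicillin/streptomycin at 37 °C, 5% CO2, and seeded for 24 hr. They were exposed 6 hr to peptide (1.25–100 µg/ml for IC50; 10 µg/ml for viability). MTT (5 mg/ml stock in PBS) was then added for 4 hr at 37 °C, formazan dissolved in DMSO for 30 min, and A570 read. 5-Fluorouracil served as positive control and DMSO as blank. Triplicates were run; IC50 is the mean ± SD of three experiments.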

In another assay the test system is HepG2 cells. Nature of the assay: MTT assay, cytotoxicity on HepG2 cells. The class given is cell-based, human. An outline of the steps:
as §1
In general terms: Tetrazolium assays rely on reduction of a dye to a coloured formazan, in cell work by metabolically active cells.

[1] abbreviates: MTT assay, 10 µg/ml of each peptide, 6 hr, control = 100.

Consider one molecule from article PMC5776435 (Iranian Journal of Basic Medical Sciences, 2018).

SMILES strings stand for the structures. ≈ marks a conversion by molar mass, not a printed value.

For orientation: IC50 means the concentration that gives 50% inhibition. Take `O=c1[nH]cc(F)c(=O)[nH]1` [5-Fluorouracil]: the half-inhibitory concentration (IC50) in the assay on HT-29 cells (Homo sapiens, HT-29, 6 h, read-out: IC50 cell line HT-29) came out at 6.08 µg/mL (≈ 46.7 µM); with HepG2 cells (Homo sapiens, HepG2, 6 h, read-out: IC50 cell line HepG2), 3.16 µg/mL (≈ 24.3 µM). Further, the “Viability percentage (HT-29), MTT assay” value in the assay with HT-29 cells (setting [1]) is on record as 9.28%. Further, in the assay with HepG2 cells (setting [1]), the “Viability percentage (HepG2), MTT assay” value amounted to 3.22%.
